Legend:
[1] = folding enthalpy; higher = less favourable; fluorescence melt of hairpins on a sequencing array, two-state fit; settings: sodium 0.088 M
How it was run: (§1)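 On a sequenced MiSeq flow cell, library hairpins with annealed Cy3 and quencher oligos were imaged for Cy3 fluorescence in 2.5 °C steps up to 60 °C, in 50 mM Na-HEPES pH 8.0, 25 mM NaCl. Normalisation used pre-quench Cy3 and control constructs. Bootstrapped two-state fits gave melting temperature and folding enthalpy, combined by inverse variance across four replicates and with fitted temperatures raised by 9.35 °C to match UV melts.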

[2] = melting temperature; fluorescence melt of hairpins on a sequencing array, two-state fit, raised by 9.35 °C to match UV melts; settings: sodium 0.088 M
How it was run: as §1

| Sequence | folding enthalpy [1] | Tm [2] |
| --- | --- | --- |
| GATCGTCCTCACGATC ((((((....)))))) | -42.9 kcal/mol | 53.5 °C |
| GATCGTCGCCACGATC ((((((....)))))) | -42.1 kcal/mol | 53.8 °C |
| GATCGTCGGCACGATC ((((((....)))))) | -21.4 kcal/mol | 53 °C |
| GATCGTCTATACGATC ((((((....)))))) | -38.9 kcal/mol | 54.8 °C |
| GATCGTCTCAACGATC ((((((....)))))) | -41.6 kcal/mol | 57.6 °C |
| GATCGTCTCCACGATC ((((((....)))))) | -38.1 kcal/mol | 53.7 °C |
| GATCGTCTCGACGATC ((((((....)))))) | -40.9 kcal/mol | 65.3 °C |
| GATCGTCTGCACGATC ((((((....)))))) | -38.3 kcal/mol | 55.3 °C |
| GATCGTCTTAACGATC ((((((....)))))) | -41.3 kcal/mol | 58.5 °C |
| GATCGTCTTCACGATC ((((((....)))))) | -45.7 kcal/mol | 53.4 °C |
| GATCGTGATAACGATC ((((((....)))))) | -40.2 kcal/mol | 63.6 °C |
| GATCGTGCAAACGATC ((((((....)))))) | -33 kcal/mol | 66.9 °C |
| GATCGTGCACACGATC ((((((....)))))) | -41.3 kcal/mol | 64.7 °C |
| GATCGTGCCCACGATC ((((((....)))))) | -39.8 kcal/mol | 59.7 °C |
| GATCGTGCTCACGATC ((((((....)))))) | -48.2 kcal/mol | 58.9 °C |
| GATCGTGCTGACGATC ((((((....)))))) | -36.4 kcal/mol | 55.8 °C |
| GATCGTGGAAACACGATC (((((((....))))))) | -41.2 kcal/mol | 66.3 °C |
| GATCGTGGAAACATGGTC ((.(.((....)).).)) | -20.4 kcal/mol | 32.7 °C |

| Sequence | folding enthalpy [1] | Tm [2] |
| --- | --- | --- |
| GATCGTGGAACGATC ((((((...)))))) | -35.7 kcal/mol | 66.8 °C |
| GATCGTGGAGACGATC ((((((....)))))) | -42.4 kcal/mol | 57.8 °C |
| GATCGTGGCACGATC ((((((...)))))) | -45.8 kcal/mol | 59.8 °C |
| GATCGTGGGAACGATC ((((((....)))))) | -38.5 kcal/mol | 61 °C |
| GATCGTGGGGACGATC ((((((....)))))) | -36.2 kcal/mol | 54.3 °C |
| GATCGTGTCACGATC ((((((...)))))) | -38.2 kcal/mol | 59.3 °C |
| GATCGTGTCGACGATC ((((((....)))))) | -33.9 kcal/mol | 60.3 °C |
| GATCGTGTTAACGATC ((((((....)))))) | -36 kcal/mol | 66.9 °C |
| GATCGTGTTCACGATC ((((((....)))))) | -44.2 kcal/mol | 58.8 °C |
| GATCGTTACCACGATC ((((((....)))))) | -45.6 kcal/mol | 54.3 °C |
| GATCGTTAGACGATC ((((((...)))))) | -34.8 kcal/mol | 52.9 °C |
| GATCGTTATACGATC ((((((...)))))) | -36.4 kcal/mol | 57.9 °C |
| GATCGTTCCACGATC ((((((...)))))) | -40.1 kcal/mol | 59.6 °C |
| GATCGTTCCTACGATC ((((((....)))))) | -41.9 kcal/mol | 56.7 °C |
| GATCGTTCTCACGATC ((((((....)))))) | -40.8 kcal/mol | 54.8 °C |
| GATCGTTGATACGATC ((((((....)))))) | -35.3 kcal/mol | 54.3 °C |
| GATCGTTGCTACGATC ((((((....)))))) | -35.9 kcal/mol | 56.3 °C |
| GATCGTTGTTACGATC ((((((....)))))) | -37.7 kcal/mol | 57.4 °C |
